# Screens from PubChem.
# IEC-6 cytotox – cytotoxicity in IEC-6 intestinal epithelial cells, primary screen, cytotoxicity control for KLF5 inhibitor project, cell-based, luminescence; AID 1825, 2009; IEC-6 cytotoxicity, luminescence viability; actives 0.78% (n = 290,000); inhibition, % at 5 µM;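 also: 0% = plate median of test compound wells and 100% = cytotoxic reference compound wells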
# MT stabilize HCS – microtubule stabilizers in HeLa cells, primary screen, imaging, high-content imaging. % tubulin-high responders, % at 10 µM. HeLa tubulin immunostaining HCS, 24 h; share of cells brighter than vehicle mean+2SD. actives 0.83% (n = 200,000);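 active = plate Z-score above 3 for both tubulin-high and condensed-nucleus cell shares, with cell loss under 80%, at 10 µM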;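 also: anti alpha tubulin signal scored within the nucleus-defined area of each cell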
# APP transl inh – inhibitors of APP translation via 5'UTR reporter, primary screen, APP 5'UTR luciferase, SH-SY5Y cells | inhibition, % at 2 µM | SH-SY5Y APP 5'UTR-luciferase reporter, luminescence | AID 1285, 2008 | actives 0.82% (n = 190,000);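 active = inhibition above a set limit, derived from the sample mean plus 3 SD, cut at about 45% in these data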
# b-catenin transl – modulators of beta-catenin nuclear translocation, primary screen, imaging, HeLa cells, immunofluorescence, high-content | nuclear translocation activity, % at 5 µM | actives 0.3% (n = 190,000);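 active = nuclear translocation activity above 50% at 5 µM, with a well cell count of 50 or more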;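 also: per-cell ratio of nuclear to cytoplasmic median beta-catenin stain intensity; plate controls were DMSO negative control for no effect and GSK-3 inhibitor IX positive control for full effect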
#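 Test system: human HeLa cell line; Doses: 5 µM primary, 0.02–20 µM confirmation; Incubation: 24 h compound exposure, 37°C; Detection: beta-catenin immunofluorescence imaging with DAPI; Read-out: beta-catenin nuclear/cytoplasmic ratio, % activation.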
# Ba/F3 V617F tox – reduced viability of JAK2V617F-dependent Ba/F3 cells, primary screen, JAK2V617F inhibitor project, cell-based, Ba/F3 EpoR-JAK2V617F, luminescence; ATP luminescence; inhibition, % at 5.6 µM; actives 1.1% (n = 220,000); AID 1446, 2008;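 active = inhibition above the campaign mean plus 3 SD over all tested compounds, cut at about 24% in these data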;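 also: cytokine-independent growth of Ba/F3 cells driven by EpoR plus mutant JAK2; 0% = DMSO-treated cells and 100% = JAK inhibitor I control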
# BaF3 tox – parental Ba/F3 cell viability inhibition, counter-screen for JAK2V617F inhibitor project, murine pro-B, CellTiter-Glo luminescence | CellTiter-Glo ATP luminescence | actives 1.1% (n = 220,000) | AID 1486, 2009 | inhibition, % at 5.6 µM;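 active = inhibition above a per-campaign cutoff, the mean inhibition of all tested compounds plus 3 SD, cut at about 27% in these data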;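 also: 0% = DMSO wells and 100% = JAK Inhibitor I control wells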
# IEC-6 cytotox cf – cytotoxic compounds in IEC-6 epithelial cells, confirmation, cytotoxicity control, cell-based, luminescence. inhibition, % at 5 µM. IEC-6 rat intestinal epithelial viability. actives 63% (n = 1,900). shares compounds with IEC-6 cytotox;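 also: 0% = vehicle and 100% = reference cytotoxic drug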
# Numbers without * were called inactive; / = not tested or not shown. Only some compounds are listed: those with a hit (about 2.2% of all), similar ones and a draw of the others. Rule as the data show it, unless noted: active = inhibition above about 22%; inactive = the rest.
SMILES,IEC-6 cytotox,MT stabilize HCS,APP transl inh,b-catenin transl,Ba/F3 V617F tox,BaF3 tox,IEC-6 cytotox cf
O=C(Nc1ccccc1N1CCN(C(=O)c2ccccc2)CC1)c1ccc([N+](=O)[O-])o1,28*,/,/,/,/,/,12
COc1ccc(C(=O)c2cc([N+](=O)[O-])ccc2N2CCOCC2)cc1,85*,7,93*,57*,92*,94*,64*
COc1ccc(-n2ncc3c(=O)n(CC(=O)N(C(C)C)C(C)C)cnc32)cc1,2,/,/,/,/,/,/
O=S1(=O)N=C(N2CCN(Cc3ccc4c(c3)OCO4)CC2)c2ccccc21,6,2,-1,/,3,8,/
O=C(/C=C\Nc1ccc(Br)cc1)c1cccnc1,-1,7,-210,-2,-2,6,/
CC(C)(C)NC(=O)COC(=O)c1ccccc1Nc1ccc(SC(F)F)cc1,38*,5,-4,0,-1,4,31*
Cc1ccc(NC(=S)NCC(C)C)cc1,-4,2,-6,1,4,6,/
CCOc1ccc(C(=O)OCn2nnc3ccccc3c2=O)cc1OC,-7,2,3,4,0,5,/
Cc1n(CC(O)COCc2ccccc2)c2ccccc2[n+]1C (centres undefined),6,2,3,/,16,13,/
Cc1cccc(C)c1NS(=O)(=O)c1ccc(-c2cnc(C3CC3)o2)cc1,94*,/,/,/,/,/,72*
COc1ccc(CCN2CC(C(=O)NCc3cccc4[nH]ccc34)CCC2=O)cc1 (centres undefined),3,/,/,/,/,/,/
Cc1ccc(NC(=O)C2CCN(S(=O)(=O)c3ccc4c(c3)NC(=O)C(C)S4)CC2)cc1Cl (centres undefined),22*,/,/,/,/,/,4
COc1cc2ncnc(NCc3cccs3)c2cc1OC,33*,2,-7,2,2,8,32*
COc1ccccc1NC(=O)CCN1C(=O)c2ccccc2S1(=O)=O,-3,2,-9,1,-1,8,/
CCC(CC)C(=O)c1c[nH]c(C(=O)NN)c1,30*,2,88*,-2,4,13,6
CCOCCCNC(=O)c1cc(-c2cccnc2)nc2ccc(S(=O)(=O)N3CCC(C)CC3)cc12,24*,/,/,/,/,/,1
CCN(CC)CCCNC1=C(Cl)C(=O)c2ccccc2C1=O,88*,43*,6,1,5,-1,77*
CN1C2CCC1/C(=C\c1ccccc1F)C(=O)/C2=C/c1ccccc1F,33*,3,0,-3,17,4,0
COc1cc(-c2noc(C)c2C#Cc2ccc(N)cc2)cc(OC)c1OC,87*,/,/,/,/,/,64*
COc1ccc(C2=NOC(C(=O)NCc3ccco3)C2)cc1 (centres undefined),25*,38*,25,14,-1,3,35*
O=C(CCS(=O)(=O)Cc1cccc(Cl)c1)NCCc1ccccc1,0,/,/,/,/,/,/
c1cn(CCCNc2ncnc3sc4c(c23)CCC4)cn1,14,5,-10,-2,5,5,/
Cc1cc(C(N)=O)c2ccccc2n1,0,4,10,-4,1,1,/
CN(C)CCCN1C(=O)c2cccc3c([N+](=O)[O-])ccc(c23)C1=O,39*,1,80*,-2,95*,79*,27*
CC(NCC(O)COc1ccc2ccccc2c1)c1ccccc1 (centres undefined),53*,/,/,/,/,/,9
SMILES,IEC-6 cytotox,MT stabilize HCS,APP transl inh,b-catenin transl,Ba/F3 V617F tox,BaF3 tox,IEC-6 cytotox cf
Cc1ccc(CSCC(=O)Nc2ccccc2C(=O)O)cc1,29*,/,/,/,/,/,25*
CC(=O)O[C@H]1C(=O)[C@@]2(C)C([C@H](OC(=O)c3ccccc3)[C@]3(O)C[C@H](OC(=O)[C@H](O)[C@@H](NC(=O)c4ccccc4)c4ccccc4)C(C)=C1C3(C)C)[C@]1(OC(C)=O)CO[C@@H]1C[C@H]2O (some centres undefined),84*,/,/,/,/,/,77*
CC(=O)c1c(C)cc(C)c(CSc2nc(C)cc(=O)[nH]2)c1C,30*,3,-38,/,7,3,20
Cc1ccc(C)c(Cn2c(C(=O)OC(C)C)cc3c2ccn3C)c1,29*,3,-1,0,5,2,17
CC1(C)COC(Cn2c3ccccc3c3ccccc32)O1 (centres undefined),11,/,/,1,2,0,/
CCOc1ccc(C(=O)c2cc([N+](=O)[O-])ccc2N2CCOCC2)cc1,92*,15*,94*,37,97*,96*,82*
COc1ccc(OC)c(NC(=O)c2nc(S(=O)(=O)Cc3ccccc3)ncc2Cl)c1,75*,/,/,/,/,/,6
CCC(=O)OCC(=O)N=c1sccn1Cc1ccc(C)cc1,-5,/,/,/,/,/,/
Cc1oc(C(C)(C)C)c(CN2CCOCC2)c1C(=O)O,-2,2,-17,-2,-1,2,/
COc1ccc(NC(=O)Cc2ccccc2F)cn1,5,3,-2,-1,4,1,/
Cc1ccc(OCC(O)CN2CC3(C)CC2CC(C)(C)C3)cc1 (centres undefined),-2,2,7,-1,-3,4,/
O=C(/C=C/c1ccc(OC(F)F)cc1)Nc1cccc(S(=O)(=O)N2CCOCC2)c1,3,/,/,/,/,/,/
COc1ccc(OC)c(Nc2ncnc3ccc(Br)cc23)c1,5,/,/,/,/,/,/
CCCCCCCCn1ccc(=N)cc1,43*,/,/,2,99*,90*,43*
CCN1CCc2c(sc(NC(=O)c3cc4ccccc4cc3OC)c2C(N)=O)C1,27*,/,/,/,/,/,2
CC(C)c1ccc(NC(=O)CCNC(=O)N2CC(=O)Nc3ccccc32)cc1,-2,/,/,/,/,/,/
c1ccc(N/N=C(\Cc2nc3ccccc3[nH]2)c2ccccc2)cc1,4,3,-22,/,-1,9,/
COc1ccc(/C=C2\CN(Cc3ccccc3)C/C(=C\c3ccc(OC)c(O)c3)C2=O)cc1O,33*,/,/,/,/,/,15
Cc1ccccc1CN(C)Cc1cc(=O)oc2c(C)c(C)ccc12,28*,/,/,/,/,/,18
Nc1nonc1C(=O)NCCNCc1ccccc1OCc1ccccc1F,2,2,-4,-2,4,7,/
N=c1c(C(=O)NCC2CCCO2)cc2c(=O)n3ccccc3nc2n1Cc1ccccc1Cl (centres undefined),30*,/,/,/,/,/,24*
O=C(Nc1ccc(F)cc1F)N1CCCN(c2ccc(C(F)(F)F)cn2)CC1,2,/,/,1,4,2,/
Cc1ccc(C)c2[nH]c(=O)c(CN(Cc3cccs3)C(=S)NCc3ccco3)cc12,-12,4,-3,-1,1,8,/
COc1ccc(-n2cc(-c3ccccc3)[nH]c2=S)cc1,-12,1,-15,0,-2,3,/
COc1ccc(Nc2c3ccccc3nc3ccccc23)cc1,74*,/,/,/,/,/,31*
